From ChEMBL document CHEMBL1933018 (Bioorg Med Chem Lett, 2012)

Legend:
[1] = biological target: T1, Progesterone receptor (Homo sapiens, UniProt P06401); assay: Antagonist activity at progesterone receptor; assay type: functional
T1 sequence (P06401 whole entry): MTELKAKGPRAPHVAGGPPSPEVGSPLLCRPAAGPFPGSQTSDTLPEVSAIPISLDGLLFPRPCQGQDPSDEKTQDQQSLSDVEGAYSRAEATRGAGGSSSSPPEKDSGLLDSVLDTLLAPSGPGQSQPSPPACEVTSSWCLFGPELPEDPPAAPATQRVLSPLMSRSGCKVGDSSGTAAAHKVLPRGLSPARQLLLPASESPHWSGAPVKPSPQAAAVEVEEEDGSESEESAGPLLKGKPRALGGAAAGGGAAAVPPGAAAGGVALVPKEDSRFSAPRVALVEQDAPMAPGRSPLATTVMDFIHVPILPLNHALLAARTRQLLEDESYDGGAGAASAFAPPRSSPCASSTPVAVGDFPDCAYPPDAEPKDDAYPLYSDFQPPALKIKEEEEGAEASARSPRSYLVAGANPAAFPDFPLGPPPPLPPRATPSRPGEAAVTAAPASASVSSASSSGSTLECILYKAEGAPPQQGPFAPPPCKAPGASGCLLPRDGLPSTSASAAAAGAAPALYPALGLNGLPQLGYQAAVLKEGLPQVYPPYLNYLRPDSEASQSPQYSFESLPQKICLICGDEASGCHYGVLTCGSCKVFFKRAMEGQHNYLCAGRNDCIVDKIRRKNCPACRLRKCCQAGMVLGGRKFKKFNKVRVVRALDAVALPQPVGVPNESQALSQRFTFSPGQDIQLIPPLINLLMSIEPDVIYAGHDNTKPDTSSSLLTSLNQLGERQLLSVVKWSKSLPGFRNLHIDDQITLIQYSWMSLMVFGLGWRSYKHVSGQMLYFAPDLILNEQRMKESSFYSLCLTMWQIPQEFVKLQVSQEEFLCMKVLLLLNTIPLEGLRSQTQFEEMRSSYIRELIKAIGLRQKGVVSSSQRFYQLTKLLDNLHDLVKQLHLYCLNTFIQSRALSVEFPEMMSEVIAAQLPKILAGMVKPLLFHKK

[2] = Intrinsic clearance in liver microsomes; assay type: ADME, Microsome; conditions: read-out: CLH
[3] = biological target: T2, Corticotropin-releasing factor receptor 1 (Homo sapiens, UniProt P34998); assay: Antagonist activity at human recombinant CRF1 receptor expressed in CHO cells by cAMP assay; assay type: functional, cell-based
T2 sequence (P34998 whole entry): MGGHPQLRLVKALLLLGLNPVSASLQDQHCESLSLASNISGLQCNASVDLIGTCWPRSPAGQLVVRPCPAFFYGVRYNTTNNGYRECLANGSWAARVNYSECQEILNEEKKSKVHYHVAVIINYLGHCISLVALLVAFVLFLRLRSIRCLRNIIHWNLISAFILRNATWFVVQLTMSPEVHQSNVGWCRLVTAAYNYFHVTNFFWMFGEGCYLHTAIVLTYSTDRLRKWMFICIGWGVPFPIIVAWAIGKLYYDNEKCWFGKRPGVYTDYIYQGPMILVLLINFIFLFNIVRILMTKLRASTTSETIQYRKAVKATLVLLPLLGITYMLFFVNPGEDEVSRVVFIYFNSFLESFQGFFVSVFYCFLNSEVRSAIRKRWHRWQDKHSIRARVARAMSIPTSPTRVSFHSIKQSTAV
Summary of the method: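 CHO cells stably expressing recombinant human CRF-1 were grown in DMEM:F12 (1:1) with 10% FBS, 400 µg/ml Geneticin and 1% Glutamax at 37 °C, 5% CO2 to 70% confluence. 10,000 cells/well in PBS with 500 µM IBMX (final) were stimulated with hCRF (108 nM final) plus test compound. cAMP was read by HitHunter cAMP II kit. Compounds were tested repeatedly over a 0.5-log serial dilution series.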

Row | IC50 [1] | microsomal CLint [2] | Ki [3] | Compound
1 | 0.43 µM | – | – | CC#C[C@]1(O)CC[C@H]2[C@@H]3CCC(=O)C(CCC(=O)O)=C3[C@@H](c3ccc(N(C)C=O)cc3)C[C@@]21C
2 | 0.01 µM | 81 µL/min/mg | – | CC#C[C@]1(O)CC[C@H]2[C@@H]3CCC4=CC(=O)CCC4=C3[C@@H](c3ccc(N(C)C=O)cc3)C[C@@]21C
3 | 0.307 µM | – | – | CC#C[C@]1(O)CC[C@H]2[C@@H]3CCC4=CC(=O)CCC4=C3C(c3ccc(N(C)C)cc3)=C[C@@]21C
4 | 0.771 µM | 76 µL/min/mg | – | CC#C[C@]1(O)CC[C@H]2[C@@H]3CCC4=CC(=O)CCC4=C3[C@@](Cl)(c3cc(Cl)c(N(C)C)c(Cl)c3)C[C@@]21C
5 | – | – | 0.006 µM | CCCCN(CC)c1nc(C)nc2c1c(C)c(CO)n2-c1c(C)cc(C)cc1C
6 | – | – | 0.052 µM | CCCCN(CC)c1nc(C)nc2c1c(C)c(C=O)n2-c1c(C)cc(C)cc1C
7 | – | – | 0.011 µM | CCCCN(CC)c1nc(C)nc2c1c(C)c(COC)n2-c1c(C)cc(C)cc1C
8 | – | – | 0.032 µM | CCCCN(CC)c1nc(C)nc2c1c(C)c(C)n2-c1c(C)cc(C)cc1C [ANTALARMIN]
9 | – | 92.5 µL/min/mg | – | CC#C[C@]1(O)CC[C@H]2[C@@H]3CCC4=CC(=O)CCC4=C3[C@@H](c3ccc(N(C)C)cc3)C[C@@]21C [MIFEPRISTONE]
